Among the data in BindingDB's records for doi:10.1021/jm501455s (Istituto Italiano Di Tecnologia, 2014) are IC50 values, retold here.

For the assay, the target named is T1, N-acylethanolamine-hydrolyzing acid amidase (Rattus norvegicus, UniProt Q5KTC7).
T1 sequence (Q5KTC7 whole entry): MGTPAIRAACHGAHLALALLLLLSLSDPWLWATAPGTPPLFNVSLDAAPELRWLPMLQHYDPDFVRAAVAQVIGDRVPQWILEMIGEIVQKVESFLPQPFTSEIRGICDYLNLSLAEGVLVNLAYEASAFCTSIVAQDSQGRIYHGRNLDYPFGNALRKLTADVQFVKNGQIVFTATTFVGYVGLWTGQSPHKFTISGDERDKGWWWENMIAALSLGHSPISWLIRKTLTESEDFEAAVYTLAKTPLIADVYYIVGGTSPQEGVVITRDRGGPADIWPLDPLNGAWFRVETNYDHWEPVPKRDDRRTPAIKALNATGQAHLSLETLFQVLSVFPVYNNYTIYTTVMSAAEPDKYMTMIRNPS
The assay is described as follows: Inhibition of NAAA in Sprague-Dawley rat lung assessed as inhibition of hydrolysis of 10-cis-heptadecenoylethanolamide by UPLC/MS method. In short, it runs like this: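 Native NAAA enzyme prepared from rat lungs, not a recombinant construct. The substrate, 10-cis-heptadecenoylethanolamide, is an unnatural fatty acid ethanolamide. Inhibition of its hydrolysis was measured, and the median inhibitory concentration (IC50) was reported.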
As to `Cc1ccc(-c2ccc(COC(=O)N[C@H]3C(=O)O[C@H]3C)cc2)cc1`, the IC50 (usually the concentration that gives 50% inhibition) stood at 24 nM. Then `C[C@@H]1OC(=O)[C@@H]1NC(=O)OCC#Cc1ccccc1`, with 15 nM; and `C[C@@H]1OC(=O)[C@@H]1NC(=O)OCc1ccc(-c2ccc(C(F)(F)F)cc2)cc1` [US9353075, 44], with 28 nM.
